According to ChEMBL document CHEMBL1629621, “Evaluation of strategies for improving proteolytic resistance of antimicrobial peptides by using variants of EFK17, an internal segment of LL-37” (Antimicrob Agents Chemother, 2009):
≈ marks a conversion by molar mass, not a printed value. Calls of active or inactive are those of the source. The rule behind the calls is not given here. Where a SMILES comes first, the peptide text is derived from it.

Key:
Staphylococcus aureus [1] = test: Antimicrobial activity against Staphylococcus aureus 2844 after 21 hrs by broth microdilution method; type: functional; settings: Staphylococcus aureus, 2844, 21 h
Method in brief: (§1)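 Microtiter broth dilution at 37°C for 21 h in DEAE-refined LB medium prepared in 10 mM Tris, pH 7.4. Bacteria were grown overnight in 3% trypticase soy broth, rinsed in Tris and used at about 10^6 CFU/ml. Final peptide was 0.6–80 µM in twofold steps. Growth was read visually as pellet and at OD540. MIC is >95% inhibition with no visible pellet. Two separate experiments.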

Pseudomonas aeruginosa [2] = test: Antimicrobial activity against Pseudomonas aeruginosa 15159 after 21 hrs by broth microdilution method; type: functional; settings: Pseudomonas aeruginosa, 15159, 21 h; method in brief: as §1
Staphylococcus aureus [3] = test: Antimicrobial activity against Staphylococcus aureus FDA 486 after 21 hrs by broth microdilution method; type: functional; settings: FDA 486, 21 h; method in brief: as §1
Lipid bilayer [4] = test: Induction of DOPC-cholesterol liposome leakage in cell-free system at 0.1 to 1 uM after 45 mins; type: functional
Method in brief: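 Carboxyfluorescein-loaded (100 mM, self-quenching) DOPC-cholesterol 3:2 unilamellar liposomes, about 110 nm, at 10 µM lipid in Tris buffer at 37°C with stirring. Peptide was added at a single concentration per experiment, between 0.01 and 1 µM. After a 10 min baseline, fluorescence increase was followed for 45 min and the limiting leakage level taken.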

Staphylococcus aureus [5] = test: Antimicrobial activity against Staphylococcus aureus 29213 after 21 hrs by broth microdilution method; type: functional; settings: Staphylococcus aureus, 29213, 21 h; method in brief: as §1
[6] = Stability of the compound at 136 uM after 4 hrs in presence of […] V8 protease; type: ADME
Method in brief: (§2)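 Peptide at 136 µM was incubated with protease (peptide:enzyme 300:1) for 4 h at 37°C in 10 mM Tris, pH 7.4. The reaction was stopped by boiling in Laemmli buffer, then run on Tris-Tricine 16.5% SDS-PAGE and Coomassie stained. Band densitometry gave the undegraded fraction, normalized to peptide incubated without enzyme. Two separate experiments.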

[7] = Stability of the compound at 136 uM after 4 hrs in presence of aureolysin; type: ADME; method in brief: as §2
[8] = Stability of the compound at 136 uM after 4 hrs in presence of Pseudomonas aeruginosa elastase; type: ADME; method in brief: as §2
Pseudomonas aeruginosa [9] = test: Antimicrobial activity against Pseudomonas aeruginosa ATCC 27853 after 21 hrs by broth microdilution method; type: functional; settings: ATCC 27853, 21 h; method in brief: as §1
[10] = Stability of the compound at 136 uM after 4 hrs in presence of human neutrophil elastase; type: ADME; method in brief: as §2
Lipid bilayer [11] = test: Binding affinity to DOPC-cholesterol liposome at 10 to 1000 uM after 45 mins by ellipsometry
Method in brief: (§3)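 Ellipsometry on DOPC-cholesterol bilayers deposited from DDM micelles onto silica. Peptide was added cumulatively in 10 mM Tris, pH 7.4, with 5 mM glucose at 37°C; […] adds 150 mM NaCl. Each step was followed 45 min to saturation. Adsorbed amount was calculated from refractive index and thickness, with dn/dc 0.154 cm3/g. Duplicates.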

Lipid bilayer [12] = test: Binding affinity to DOPC-cholesterol liposome at 10 to 1000 uM after 45 mins by ellipsometry in presence of NaCl; method in brief: as §3
HaCaT [13] = test: Cytotoxicity against human HaCaT assessed at 6 to 60 uM by MTT assay; type: cell-based
Method in brief: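 HaCaT keratinocytes were seeded at 3,000 cells/well, grown to confluence in SFM-BPE-rEGF, and given 6 or 60 µM peptide overnight. MTT was then added for 1 h at 37°C and formazan dissolved in DMSO. Absorbance was read at 550 nm relative to untreated cells, with the 1% Triton X-100 signal as background. Triplicate.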

[14] = Toxicity in human erythrocytes at 6 to 60 uM by hemolysis assay; type: cell-based; settings: erythrocyte
Method in brief: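 EDTA-treated human erythrocytes were washed and used as a 5% suspension in PBS, pH 7.4. Cells were rotated end-over-end with peptide for 1 h at 37°C, then centrifuged. Hemoglobin was read at 540 nm relative to 2% Triton X-100, with spontaneous leakage as background. Triplicate.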

HaCaT [15] = test: Cytotoxicity against human HaCaT assessed as LDH release at 6 to 60 uM; type: cell-based
Method in brief: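 HaCaT keratinocytes were seeded at 3,000 cells/well and grown to confluence in serum-free keratinocyte medium with BPE-rEGF. They were exposed overnight to 6 or 60 µM peptide in that medium. LDH release was measured against a 1% Triton X-100 control, with spontaneous release as background. Triplicate.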

SMILES	MIC (Staphylococcus aureus [1]) [µM]	MIC (Pseudomonas aeruginosa [2]) [µM]	MIC (Staphylococcus aureus [3]) [µM]	MIC (Staphylococcus aureus [5]) [µM]	Stability [6]	Stability [7]	Stability [8]	MIC (Pseudomonas aeruginosa [9]) [µM]	Stability [10]	Activity (Lipid bilayer [11])	Activity (Lipid bilayer [12])	Activity (Lipid bilayer [4])	Activity (HaCaT [13])	Activity [14]	Activity (HaCaT [15])
CC(=O)N[C@@H](CCC(=O)O)C(=O)N[C@@H](Cc1c[nH]c2ccccc12)C(=O)N[C@@H](CCCCN)C(=O)N[C@@H](CCCNC(=N)N)C(=O)N[C@@H](Cc1c[nH]c2ccccc12)C(=O)N[C@H](C(=O)N[C@@H](CCC(N)=O)C(=O)N[C@@H](CCCNC(=N)N)C(=O)N[C@@H](Cc1c[nH]c2ccccc12)C(=O)N[C@@H](CCCCN)C(=O)N[C@@H](CC(=O)O)C(=O)N[C@@H](Cc1c[nH]c2ccccc12)C(=O)N[C@@H](CC(C)C)C(=O)N[C@@H](CCCNC(=N)N)C(=O)N[C@@H](CC(N)=O)C(=O)N[C@@H](CC(C)C)C(=O)N[C@H](C(N)=O)C(C)C)C(C)C (Ac-EWKRWVQRWKDWLRNLV-NH2)	5 (≈ 12.2 µg/mL)	10 (≈ 24.4 µg/mL)	5 (≈ 12.2 µg/mL)	10 (≈ 24.4 µg/mL)	Stable	Stable	Unstable	10 (≈ 24.4 µg/mL)	Stable			Active			
CC[C@@H](C)[C@@H](NC(=O)[C@H](CCCNC(=N)N)NC(=O)[C@H](CCC(N)=O)NC(=O)[C@@H](NC(=O)[C@H](NC(=O)[C@H](CCCNC(=N)N)NC(=O)[C@H](CCCCN)NC(=O)[C@@H](Cc1ccccc1)NC(=O)[C@@H](N)CCC(=O)O)[C@H](C)CC)C(C)C)C(=O)N[C@@H](CCCCN)C(=O)N[C@@H](CC(=O)O)C(=O)N[C@H](Cc1ccccc1)C(=O)N[C@@H](CC(C)C)C(=O)N[C@@H](CCCNC(=N)N)C(=O)N[C@@H](CC(N)=O)C(=O)N[C@@H](CC(C)C)C(=O)N[C@H](C(=O)O)C(C)C [listing 1 of 2 here]					Stable	Stable	Stable		Stable						
CC[C@@H](C)[C@@H](NC(=O)[C@H](CCCNC(=N)N)NC(=O)[C@H](CCC(N)=O)NC(=O)[C@@H](NC(=O)[C@H](NC(=O)[C@H](CCCNC(=N)N)NC(=O)[C@H](CCCCN)NC(=O)[C@@H](Cc1ccccc1)NC(=O)[C@@H](N)CCC(=O)O)[C@H](C)CC)C(C)C)C(=O)N[C@@H](CCCCN)C(=O)N[C@@H](CC(=O)O)C(=O)N[C@H](Cc1ccccc1)C(=O)N[C@@H](CC(C)C)C(=O)N[C@@H](CCCNC(=N)N)C(=O)N[C@@H](CC(N)=O)C(=O)N[C@@H](CC(C)C)C(=O)N[C@H](C(=O)O)C(C)C [listing 2 of 2 here]	> 80	> 80	> 80	> 80				> 80							
CC[C@H](C)[C@H](NC(=O)[C@H](CCCCN)NC(=O)[C@H](CCC(=O)O)NC(=O)[C@H](CCCCN)NC(=O)[C@H](CO)NC(=O)[C@H](CCCCN)NC(=O)[C@H](CCCNC(=N)N)NC(=O)[C@H](Cc1ccccc1)NC(=O)[C@H](Cc1ccccc1)NC(=O)[C@H](CC(=O)O)NC(=O)CNC(=O)[C@H](CC(C)C)NC(=O)[C@@H](N)CC(C)C)C(=O)NCC(=O)N[C@@H](CCCCN)C(=O)N[C@@H](CCC(=O)O)C(=O)N[C@@H](Cc1ccccc1)C(=O)N[C@@H](CCCCN)C(=O)N[C@@H](CCCNC(=N)N)C(=O)N[C@H](C(=O)N[C@H](C(=O)N[C@@H](CCC(N)=O)C(=O)N[C@@H](CCCNC(=N)N)C(=O)N[C@H](C(=O)N[C@@H](CCCCN)C(=O)N[C@@H](CC(=O)O)C(=O)N[C@@H](Cc1ccccc1)C(=O)N[C@@H](CC(C)C)C(=O)N[C@@H](CCCNC(=N)N)C(=O)N[C@@H](CC(N)=O)C(=O)N[C@@H](CC(C)C)C(=O)N[C@H](C(=O)N1CCC[C@H]1C(=O)N[C@@H](CCCNC(=N)N)C(=O)N[C@H](C(=O)N[C@@H](CCC(=O)O)C(=O)N[C@@H](CO)C(=O)O)[C@@H](C)O)C(C)C)[C@@H](C)CC)C(C)C)[C@@H](C)CC [CATHELICIDIN]	5 (≈ 22.5 µg/mL)	2.5 (≈ 11.2 µg/mL)	2.5 (≈ 11.2 µg/mL)	5 (≈ 22.5 µg/mL)	Unstable	Unstable	Unstable	2.5 (≈ 11.2 µg/mL)	Unstable						
CC[C@H](C)[C@@H](NC(=O)[C@H](CCCNC(=N)N)NC(=O)[C@H](CCC(N)=O)NC(=O)[C@@H](NC(=O)[C@H](NC(=O)[C@H](CCCNC(=N)N)NC(=O)[C@H](CCCCN)NC(=O)[C@@H](Cc1ccccc1)NC(=O)[C@H](CCC(=O)O)NC(C)=O)[C@@H](C)CC)C(C)C)C(=O)N[C@@H](CCCCN)C(=O)N[C@@H](CC(=O)O)C(=O)N[C@H](Cc1ccccc1)C(=O)N[C@@H](CC(C)C)C(=O)N[C@@H](CCCNC(=N)N)C(=O)N[C@@H](CC(N)=O)C(=O)N[C@@H](CC(C)C)C(=O)N[C@H](C(N)=O)C(C)C												Active			

Second part, led by results:

MIC (Staphylococcus aureus [1]) [µM]	MIC (Pseudomonas aeruginosa [2]) [µM]	MIC (Staphylococcus aureus [3]) [µM]	MIC (Staphylococcus aureus [5]) [µM]	Stability [6]	Stability [7]	Stability [8]	MIC (Pseudomonas aeruginosa [9]) [µM]	Stability [10]	Activity (Lipid bilayer [11])	Activity (Lipid bilayer [12])	SMILES	Activity (Lipid bilayer [4])	Activity (HaCaT [13])	Activity [14]	Activity (HaCaT [15])
				Stable	Stable	Stable		Stable			CC[C@@H](C)[C@@H](NC(=O)[C@H](CCCNC(=N)N)NC(=O)[C@H](CCC(N)=O)NC(=O)[C@@H](NC(=O)[C@H](NC(=O)[C@H](CCCNC(=N)N)NC(=O)[C@H](CCCCN)NC(=O)[C@@H](Cc1ccccc1)NC(=O)[C@H](CCC(=O)O)NC(C)=O)[C@H](C)CC)C(C)C)C(=O)N[C@@H](CCCCN)C(=O)N[C@@H](CC(=O)O)C(=O)N[C@H](Cc1ccccc1)C(=O)N[C@@H](CC(C)C)C(=O)N[C@@H](CCCNC(=N)N)C(=O)N[C@@H](CC(N)=O)C(=O)N[C@@H](CC(C)C)C(=O)N[C@H](C(N)=O)C(C)C [listing 1 of 2 here]				
									Active		CC[C@H](C)[C@H](NC(=O)[C@H](CCCNC(=N)N)NC(=O)[C@H](CCC(N)=O)NC(=O)[C@@H](NC(=O)[C@H](NC(=O)[C@H](CCCNC(=N)N)NC(=O)[C@H](CCCCN)NC(=O)[C@@H](Cc1ccccc1)NC(=O)[C@@H](N)CCC(=O)O)[C@@H](C)CC)C(C)C)C(=O)N[C@@H](CCCCN)C(=O)N[C@@H](CC(=O)O)C(=O)N[C@H](Cc1ccccc1)C(=O)N[C@@H](CC(C)C)C(=O)N[C@@H](CCCNC(=N)N)C(=O)N[C@@H](CC(N)=O)C(=O)N[C@@H](CC(C)C)C(=O)N[C@H](C(=O)O)C(C)C	Active			
5 (≈ 11.1 µg/mL)	10 (≈ 22.2 µg/mL)	5 (≈ 11.1 µg/mL)	10 (≈ 22.2 µg/mL)	Unstable	Unstable	Unstable	10 (≈ 22.2 µg/mL)	Unstable	Active	inactive	CC[C@H](C)[C@H](NC(=O)[C@H](CCCNC(=N)N)NC(=O)[C@H](CCC(N)=O)NC(=O)[C@@H](NC(=O)[C@@H](NC(=O)[C@H](CCCNC(=N)N)NC(=O)[C@H](CCCCN)NC(=O)[C@H](Cc1ccccc1)NC(=O)[C@H](CCC(=O)O)NC(C)=O)[C@@H](C)CC)C(C)C)C(=O)N[C@@H](CCCCN)C(=O)N[C@@H](CC(=O)O)C(=O)N[C@@H](Cc1ccccc1)C(=O)N[C@@H](CC(C)C)C(=O)N[C@@H](CCCNC(=N)N)C(=O)N[C@@H](CC(N)=O)C(=O)N[C@@H](CC(C)C)C(=O)N[C@H](C(N)=O)C(C)C		Toxic	Toxic	Toxic
> 80	> 80	> 80	> 80				> 80				CC[C@@H](C)[C@@H](NC(=O)[C@H](CCCNC(=N)N)NC(=O)[C@H](CCC(N)=O)NC(=O)[C@@H](NC(=O)[C@H](NC(=O)[C@H](CCCNC(=N)N)NC(=O)[C@H](CCCCN)NC(=O)[C@@H](Cc1ccccc1)NC(=O)[C@H](CCC(=O)O)NC(C)=O)[C@H](C)CC)C(C)C)C(=O)N[C@@H](CCCCN)C(=O)N[C@@H](CC(=O)O)C(=O)N[C@H](Cc1ccccc1)C(=O)N[C@@H](CC(C)C)C(=O)N[C@@H](CCCNC(=N)N)C(=O)N[C@@H](CC(N)=O)C(=O)N[C@@H](CC(C)C)C(=O)N[C@H](C(N)=O)C(C)C [listing 2 of 2 here]				
